Tests used:
Format in all cases: functional, cell-based
HEp-2 [1] = experiment: Cytotoxicity of compound against growth of human Hep2 cell line
Outline: (§1)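 MTT dye-conversion assay. Cells kept in monolayer at 37 °C in humidified 5% CO2, trypsinized, seeded at 5 × 10³ cells/well and grown 24 h. Then treated 96 h with exponentially increasing drug concentrations in 10% FBS; compound stocks in DMSO. MTT (5 mg/mL in PBS) added for 3 h at 37 °C. Medium replaced with DMSO and OD read at 570 nm.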

SNU-308 = experiment: Inhibitory concentration of compound against growth of human SNU-308 cell line; Resistant; outline: as §1
HEp-2 [2] = experiment: Inhibitory concentration of compound against growth of human Hep2 cell line; Resistant; outline: as §1
HN006 cell line = experiment: Inhibitory concentration of compound against growth of human HN006 cell line; Resistant; outline: as §1
HuCCT-1 = experiment: Inhibitory concentration of compound against growth of human HuCCT-1 cell line; Resistant; outline: as §1
A-431 = experiment: Inhibitory concentration of compound against growth of human A431 cell line; Resistant; outline: as §1
BXPC-3 [3] = experiment: Inhibitory concentration of compound against growth of human BxPC3 cell line; Resistant; outline: as §1
PANC-1 = experiment: Inhibitory concentration of compound against growth of human Panc-1 cell line; Resistant; outline: as §1
MIA PaCa-2 [4] = experiment: Inhibitory concentration of compound against growth of human MIA PaCa cell line; Resistant; outline: as §1
HEp-2 [5] = experiment: Inhibitory concentration of compound against growth of human Hep2 cell line; outline: as §1
BXPC-3 [6] = experiment: Inhibitory concentration of compound against growth of human BxPC3 cell line; outline: as §1
MIA PaCa-2 [7] = experiment: Inhibitory concentration of compound against growth of human Mia-Paca cell line; outline: as §1

Q: How did the IC50 (HEp-2 [1]) turn out when `Cc1cc(NC(=O)N(C)C(=O)c2ccccc2NC(=O)N(C)C(=O)c2ccccc2N)ccc1Oc1ncc(Br)cn1` was run?
A: 5 µM

Q: `CNc1ccccc1C(=O)N(C)C(=O)Nc1ccc(Oc2ncc(Br)cn2)c(C)c1` was tested. Which Activity (SNU-308) did it give?
A: Resistant

Q: What about the Activity (HEp-2 [2]) of the same compound?
A: Resistant

Q: What about the Activity (HN006 cell line) of the same compound?
A: Resistant

Q: What about the Activity (HuCCT-1) of the same compound?
A: Resistant

Q: What about the Activity (A-431) of the same compound?
A: Resistant

Q: And the Activity (BXPC-3 [3])?
A: Resistant

Q: And the Activity (PANC-1)?
A: Resistant

Q: And the Activity (MIA PaCa-2 [4])?
A: Resistant

Q: What does the source list for `CNc1ccccc1C(=O)NC(=O)Nc1ccc(Oc2ncc(Br)cn2)c(C)c1`?
A: IC50 (HEp-2 [5]): 1 µM; IC50 (BXPC-3 [6]): 1 µM; IC50 (MIA PaCa-2 [7]): 1 µM

Q: Which IC50 (HEp-2 [1]) does the source give for `Cc1cc(NC(=O)N(C)C(=O)c2ccccc2N)ccc1Oc1ncc(Br)cn1` here?
A: 5 µM
